Consider 3 compounds from ChEMBL document CHEMBL1144407, “Synthesis of phosphonated carbocyclic 2'-oxa-3'-aza-nucleosides: novel inhibitors of reverse transcriptase” (J Med Chem, 2005).

The subject of assay [1] is HL-60. Briefly: Induction of apoptosis by the compound in human HL-60 cell line after 72 hours. In kind it is functional, cell-based. Particulars: HL-60, 72 h. The method, boiled down:
(§1)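 Cultures were exposed under optimal conditions to 16–1000 µM compound, or control medium, for the stated time. Cells were stained with acridine orange, and over 600 cells were counted by fluorescence microscopy. AC50 is the concentration giving 50% apoptosis, from three or more experiments (some are the mean of two).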

Assay [2] deals with HL-60. The experiment in a line: Cytotoxicity in human HL-60 cell line after 48 hours. In kind it is functional. Particulars: HL-60, 48 h. In short, it runs like this:
(§2)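 Cells held in optimal culture conditions were exposed to test agent at 16 to 1000 µM, or control medium, for the stated time. Viability was scored by trypan blue exclusion. CC50 is the concentration giving 50% toxicity, from three or more experiments (some values are the mean of two).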

The test system of assay [3] is MOLT-3. The experiment in a line: Induction of apoptosis by the compound in human Molt-3 cell line after 48 hours. It counts as functional, cell-based. Particulars: MOLT-3, 48 h. The method, boiled down:
as §1

Assay [4] relates to MOLT-3. The experiment in a line: Cytotoxicity in human Molt-3 cell line after 24 hours. Particulars: MOLT-3, 24 h. In kind it is functional. The method, boiled down:
as §2

For assay [5], the system named is HL-60. Briefly: Induction of apoptosis by the compound in human HL-60 cell line after 24 hours. It counts as functional, cell-based. Particulars: HL-60, 24 h. The method, boiled down: as §1
In assay [6] the test system is MOLT-3. The experiment in a line: Cytotoxicity in human Molt-3 cell line after 48 hours. In kind it is functional. Particulars: MOLT-3, 48 h. In short, it runs like this: as §2
The subject of assay [7] is U-937. The experiment in a line: Induction of apoptosis by the compound in human U937 cell line after 72 hours. In kind it is functional, cell-based. Particulars: U-937, 72 h. The method, boiled down:
as §1

The subject of assay [8] is HL-60. Briefly: Induction of apoptosis by the compound in human HL-60 cell line after 48 hours. In kind it is functional, cell-based. Particulars: HL-60, 48 h. In short, it runs like this:
as §1

Assay [9] has as its system MOLT-3. Briefly: Cytotoxicity in human Molt-3 cell line after 72 hours. Particulars: MOLT-3, 72 h. In kind it is functional. In short, it runs like this:
as §2

Assay [10] concerns U-937. Briefly: Cytotoxicity in human U937 cell line after 48 hours. Particulars: U-937, 48 h. In kind it is functional. The method, boiled down: as §2
The subject of assay [11] is U-937. Briefly: Cytotoxicity in human U937 cell line after 24 hours. It counts as functional. Particulars: U-937, 24 h. In short, it runs like this: as §2
Assay [12] has as its system MOLT-3. The experiment in a line: Induction of apoptosis by the compound in human Molt-3 cell line after 72 hours. Particulars: MOLT-3, 72 h. In kind it is functional, cell-based. The method, boiled down:
as §1

The subject of assay [13] is HL-60. The experiment in a line: Cytotoxicity in human HL-60 cell line after 72 hours. In kind it is functional. Particulars: HL-60, 72 h. The method, boiled down: as §2
In assay [14] the test system is U-937. Briefly: Induction of apoptosis by the compound in human U937 cell line after 24 hours. In kind it is functional, cell-based. Particulars: U-937, 24 h. In short, it runs like this: as §1
In assay [15] the test system is HL-60. The experiment in a line: Cytotoxicity in human HL-60 cell line after 24 hours. It counts as functional. Particulars: HL-60, 24 h. In short, it runs like this: as §2
For assay [16], the system named is U-937. Briefly: Cytotoxicity in human U937 cell line after 72 hours. Particulars: U-937, 72 h. It counts as functional. In short, it runs like this:
as §2

The test system of assay [17] is MOLT-3. Briefly: Induction of apoptosis by the compound in human Molt-3 cell line after 24 hours. In kind it is functional, cell-based. Particulars: MOLT-3, 24 h. In short, it runs like this:
as §1

The subject of assay [18] is U-937. The experiment in a line: Induction of apoptosis by the compound in human U937 cell line after 48 hours. In kind it is functional, cell-based. Particulars: U-937, 48 h. The method, boiled down:
as §1

By AC50 is commonly meant the midpoint of the concentration-response curve, whichever way the signal moves. Low values mean activity at low concentration, high ones activity only at high concentration. As a reminder, the CC50 is the concentration giving 50% cytotoxicity. High values mean better tolerance by the cells, low ones harm at low concentration. Consider `CCOP(=O)(CC1CC(n2cc(C)c(=O)[nH]c2=O)ON1C)OCC` (configuration not stated), for which the concentration at half-maximal activity (AC50) in the assay on HL-60 [1], in the assay on MOLT-3 [3], with HL-60 [5], in the assay on U-937 [7], in the assay on HL-60 [8] and in the assay with MOLT-3 [12] was greater than 1000 µM each time. In addition, the AC50 with U-937 [14], in the assay with MOLT-3 [17] and with U-937 [18] was greater than 1000 µM throughout. Besides, the 50% cytotoxic concentration (CC50) in the assay with HL-60 [2], with MOLT-3 [4], with MOLT-3 [6], in the assay on MOLT-3 [9], in the assay with U-937 [10] and in the assay with U-937 [11] was greater than 1000 µM throughout. Moreover, the half-maximal cytotoxic concentration (CC50) with HL-60 [13], with HL-60 [15] and with U-937 [16] was greater than 1000 µM throughout.
For the compound `CCOP(=O)(CC1CC(n2cc(F)c(=O)[nH]c2=O)ON1C)OCC` (configuration not stated), the CC50 with HL-60 [2] was 457 µM; with MOLT-3 [4], 247 µM; in the assay on MOLT-3 [6], 197 µM; in the assay on MOLT-3 [9] it was 141 µM; in the assay with HL-60 [13], 408 µM; in the assay with HL-60 [15], greater than 1000 µM. Further, the AC50 worked out at 277 µM in the assay with MOLT-3 [3]; 250 µM in the assay on HL-60 [5]; 151 µM in the assay with HL-60 [8]; 170 µM with MOLT-3 [12]; 457 µM in the assay with MOLT-3 [17].
As for `CCOP(=O)(CC1CC(n2ccc(N)nc2=O)ON1C)OCC` (configuration not stated), the half-maximal activity concentration (AC50) with HL-60 [1], in the assay on MOLT-3 [3], in the assay on HL-60 [5], in the assay on U-937 [7], in the assay with HL-60 [8] and in the assay with MOLT-3 [12] was greater than 1000 µM each time. Further, the AC50 in the assay with U-937 [14], with MOLT-3 [17] and with U-937 [18] was greater than 1000 µM in each case. Further, the CC50 in the assay on HL-60 [2], in the assay on MOLT-3 [4], in the assay on MOLT-3 [6], in the assay with MOLT-3 [9], in the assay with U-937 [10] and in the assay on U-937 [11] was greater than 1000 µM each time. Moreover, the CC50 with HL-60 [13], in the assay with HL-60 [15] and in the assay with U-937 [16] was greater than 1000 µM each time.
